Measurements: ChEMBL document CHEMBL1250429, “Studies on the anti-hepatitis C virus activity of newly synthesized tropolone derivatives: identification of NS3 helicase inhibitors that specifically inhibit subgenomic HCV replication” (Bioorg Med Chem, 2010)

Key:
[1] = Cytotoxicity against human HuH7 cells; assay type: cell-based, Huh-7
In short: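 Replicon-bearing Huh-7 cells were grown with compound at 1 μM to 1 mM at a constant final 1% solvent. CC50 = concentration inhibiting cell growth by 50%. Mean of at least three independent experiments ± SD.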

[2] = Inhibition of HCV genotype 3a NS3 helicase; design: species or system Hepatitis C virus subtype 3a
In short: (§1)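 Fluorescence unwinding assay with purified NS3 helicase domains. Genotype 1a was expressed in baculovirus-infected insect cells; genotypes 1b and 3a were cloned from patient blood by RT-PCR, purity 95% by SDS–PAGE. Reactions used 10 nM dsDNA substrate, 20 nM enzyme and 125 nM capture strand. Inhibitor (1–300 μM) was preincubated with enzyme and substrate 15 min at room temperature without ATP. Reactions were started with 1.5 mM ATP and run 60 min at 30 °C, read every 2 min. Activity = initial velocity; inhibition relative to no-inhibitor control. Mean of at least three experiments ± SD.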

[3] = Inhibition of HCV NS3 helicase; design: species or system Hepacivirus hominis; in short: as §1
[4] = Selectivity index, ratio of CC50 for human HuH7 cells to EC50 for; design: species or system Huh-7
In short: (§2)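 Huh-7 cells carrying a stably replicating subgenomic HCV replicon were grown with compound at 1 μM to 1 mM, final solvent 1%; solvent-only cells served as control. Remaining replication read as luminescence. EC50 = concentration reducing luminescence by 50%; SI = CC50/EC50. Mean of at least three independent experiments ± SD.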

[5] = Inhibition of HCV genotype 1a NS3 helicase; design: species or system Hepatitis C virus subtype 1a; in short: as §1
Hepatitis C virus [6] = test: Antiviral activity against HCV Con 1 by subgenomic replicon assay; assay type: functional, organism-based, Hepacivirus hominis; conditions: Con1; in short: as §2
Hepatitis C virus [7] = test: Inhibition of HCV genotype 1B NS3 helicase; design: species or system Hepatitis C virus subtype 1b; in short: as §1

Row | Compound | CC50 [1] | IC50 [2] | IC50 [3] | Ratio CC50/EC50 [4] | IC50 [5] | EC50 (Hepatitis C virus [6]) | IC50 (Hepatitis C virus [7])
1 | CN1CCN(Cc2cc(CN3CCN(C)CC3)c(O)c(=O)c(CN3CCN(C)CC3)c2)CC1 | > 1000 µM | 4.5 µM | 3.4 µM | >21.3 | 3.4 µM | 46.9 µM | 3.5 µM
2 | CC1CCN(Cc2cc(CN3CCC(C)CC3)c(O)c(=O)c(CN3CCC(C)CC3)c2)CC1 | 556 µM | – | 10.5 µM | 17.4 | – | 32 µM | –
3 | O=c1c(CN2CCC(O)CC2)cc(CN2CCC(O)CC2)cc(CN2CCC(O)CC2)c1O | > 250 µM | – | 22.7 µM | – | – | > 250 µM | –
4 | O=c1c(CN2CCCC2)cc(CN2CCCC2)cc(CN2CCCC2)c1O | > 500 µM | – | 184 µM | – | – | > 500 µM | –
5 | O=c1c(Br)cccc(Br)c1O | 92.7 µM | – | > 150 µM | 1 | – | 89.8 µM | –
6 | O=c1ccccc(Br)c1O | 85.2 µM | – | > 150 µM | 0.7 | – | 121 µM | –
7 | [N-]=[N+]=N[C@]1(CO)O[C@@H](n2ccc(N)nc2=O)[C@H](O)[C@@H]1O [4'-AZIDOCYTIDINE] | > 100 µM | – | – | – | – | 10.5 µM | –
8 | NC(=O)c1ncn([C@@H]2O[C@H](CO)[C@@H](O)[C@H]2O)n1 [RIBAVIRIN] | 178 µM | – | – | 1.5 | – | 120 µM | –
9 | O=c1c(CN2CCCCC2)cc(CN2CCCCC2)cc(CN2CCCCC2)c1O | > 500 µM | – | 26.5 µM | >3.6 | – | 137 µM | –
10 | CC1CCCN(Cc2cc(CN3CCCC(C)C3)c(O)c(=O)c(CN3CCCC(C)C3)c2)C1 (centres undefined) | 348 µM | – | 17.8 µM | 9.8 | – | 35.6 µM | –
11 | O=c1c(CN2CCC(N3CCCC3)CC2)cc(CN2CCC(N3CCCC3)CC2)cc(CN2CCC(N3CCCC3)CC2)c1O | > 200 µM | – | 7 µM | – | – | > 200 µM | –
12 | O=c1c(Cl)cccc(Cl)c1O | 254 µM | – | > 150 µM | 0.8 | – | 334 µM | –
13 | O=c1c(Br)cc(CN2CCOCC2)cc(Br)c1O | 227 µM | – | 17.6 µM | 1.3 | – | 176 µM | –
